From ChEMBL document CHEMBL1131139, “Synthesis and antibacterial activity of ketolides (6-O-methyl-3-oxoerythromycin derivatives): a new class of antibacterials highly potent against macrolide-resistant and -susceptible respiratory pathogens” (1998)
Converted amounts (≈) assume the structure as drawn.

Columns and labels:
Type in all cases: functional
Escherichia coli = experiment: In vitro inhibitory activity against Escherichia coli (250 UC5)
Procedure, shortened: (§1)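 Two-fold agar dilution on Mueller-Hinton agar (pH 7.4). Inoculum from overnight plate cultures suspended in Mueller-Hinton broth, adjusted to 10^9 CFU/mL, diluted 1:200 and spotted by multipoint inoculator at about 10^4 CFU/spot. Plates incubated 37 °C for 20 h. MIC taken as lowest concentration with no visible growth.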

Streptococcus pyogenes = experiment: In vitro inhibitory activity against Streptococcus pyogenes (02A1UC1); procedure, shortened: as §1
Streptococcus pneumoniae [1] = experiment: In vitro inhibitory activity against Streptococcus pneumoniae (EryRi 030SJ5i); procedure, shortened: as §1
Haemophilus influenzae [2] = experiment: In vitro inhibitory activity against Haemophilus influenzae (351HT3); procedure, shortened: as §1
Haemophilus influenzae [3] = experiment: In vitro inhibitory activity against Haemophilus influenzae (351CB12); procedure, shortened: as §1
Staphylococcus aureus [4] = experiment: In vitro inhibitory activity against Staphylococcus aureus (EryRc 011CB20); procedure, shortened: as §1
Streptococcus pneumoniae [5] = experiment: In vitro inhibitory activity against Streptococcus pneumoniae (032UC1); procedure, shortened: as §1
Streptococcus pneumoniae [6] = experiment: In vitro inhibitory activity against Streptococcus pneumoniae (EryRc 030SJ1); procedure, shortened: as §1
Staphylococcus aureus [7] = experiment: In vitro inhibitory activity against Staphylococcus aureus (EryRi 011GO25i); procedure, shortened: as §1
[8] = test system: Staphylococcus epidermidis; experiment: In vitro inhibitory activity against Staphylococcus epidermidis (EryRi 012GO11i); procedure, shortened: as §1
Staphylococcus aureus [9] = experiment: In vitro inhibitory activity against Staphylococcus aureus (011UC4); procedure, shortened: as §1

CC[C@H]1OC(=O)[C@H](C)C(=O)[C@H](C)[C@@H](O[C@@H]2O[C@H](C)C[C@H](N(C)C)[C@H]2O)[C@](C)(OC)C[C@@H](C)/C(=N\OC2CCCN(CCCc3ccc(O)cc3)C2)[C@H](C)[C@@H](O)[C@]1(C)O (some centres undefined)
MIC (Escherichia coli): 40 µg/mL (≈ 48.8 µM)
MIC (Streptococcus pyogenes): 0.04 µg/mL (≈ 0.0488 µM)
MIC (Streptococcus pneumoniae [1]): 0.15 µg/mL (≈ 0.183 µM)
MIC (Haemophilus influenzae [2]): 5 µg/mL (≈ 6.1 µM)
MIC (Haemophilus influenzae [3]): 1.2 µg/mL (≈ 1.46 µM)
MIC (Staphylococcus aureus [4]): 40 µg/mL (≈ 48.8 µM)
MIC (Streptococcus pneumoniae [5]): 0.02 µg/mL (≈ 0.0244 µM)
MIC (Streptococcus pneumoniae [6]): 0.6 µg/mL (≈ 0.732 µM)
MIC (Staphylococcus aureus [7]): 0.6 µg/mL (≈ 0.732 µM)
MIC [8]: 0.3 µg/mL (≈ 0.366 µM)
MIC (Staphylococcus aureus [9]): 0.08 µg/mL (≈ 0.0976 µM)

CC[C@H]1OC(=O)[C@H](C)C(=O)[C@H](C)[C@@H](O[C@@H]2O[C@H](C)C[C@H](N(C)C)[C@H]2O)[C@](C)(OC)C[C@@H](C)/C(=N\OCCNCCCn2ccnc2)[C@H](C)[C@@H](O)[C@]1(C)O
MIC (Escherichia coli): 40 µg/mL (≈ 53.1 µM)
MIC (Streptococcus pyogenes): 0.04 µg/mL (≈ 0.0531 µM)
MIC (Streptococcus pneumoniae [1]): 20 µg/mL (≈ 26.5 µM)
MIC (Haemophilus influenzae [2]): 5 µg/mL (≈ 6.63 µM)
MIC (Haemophilus influenzae [3]): 5 µg/mL (≈ 6.63 µM)
MIC (Staphylococcus aureus [4]): 40 µg/mL (≈ 53.1 µM)
MIC (Streptococcus pneumoniae [5]): 0.3 µg/mL (≈ 0.398 µM)
MIC (Streptococcus pneumoniae [6]): 40 µg/mL (≈ 53.1 µM)
MIC (Staphylococcus aureus [7]): 2.5 µg/mL (≈ 3.32 µM)
MIC [8]: 1.2 µg/mL (≈ 1.59 µM)
MIC (Staphylococcus aureus [9]): 0.3 µg/mL (≈ 0.398 µM)

CC[C@H]1OC(=O)[C@H](C)C(=O)[C@H](C)[C@@H](O[C@@H]2O[C@H](C)C[C@H](N(C)C)[C@H]2O)[C@](C)(OC)C[C@@H](C)/C(=N\OCc2c(C)cc(C)cc2C)[C@H](C)[C@@H](O)[C@]1(C)O
MIC (Escherichia coli): 40 µg/mL (≈ 54.4 µM)
MIC (Streptococcus pyogenes): 0.3 µg/mL (≈ 0.408 µM)
MIC (Streptococcus pneumoniae [1]): 5 µg/mL (≈ 6.8 µM)
MIC (Haemophilus influenzae [2]): 40 µg/mL (≈ 54.4 µM)
MIC (Haemophilus influenzae [3]): 40 µg/mL (≈ 54.4 µM)
MIC (Staphylococcus aureus [4]): 10 µg/mL (≈ 13.6 µM)
MIC (Streptococcus pneumoniae [5]): 0.04 µg/mL (≈ 0.0544 µM)
MIC (Streptococcus pneumoniae [6]): 5 µg/mL (≈ 6.8 µM)
MIC (Staphylococcus aureus [7]): 0.6 µg/mL (≈ 0.816 µM)
MIC [8]: 0.6 µg/mL (≈ 0.816 µM)
MIC (Staphylococcus aureus [9]): 0.3 µg/mL (≈ 0.408 µM)

CC[C@H]1OC(=O)[C@H](C)C(=O)[C@H](C)[C@@H](O[C@@H]2O[C@H](C)C[C@H](N(C)C)[C@H]2O)[C@](C)(OC)C[C@@H](C)C(=O)[C@H](C)[C@H]2N(CCOCc3ccccc3)C(=O)O[C@]12C
MIC (Escherichia coli): 40 µg/mL (≈ 53.6 µM)
MIC (Streptococcus pyogenes): 0.02 µg/mL (≈ 0.0268 µM)
MIC (Streptococcus pneumoniae [1]): 0.3 µg/mL (≈ 0.402 µM)
MIC (Haemophilus influenzae [2]): 1.2 µg/mL (≈ 1.61 µM)
MIC (Haemophilus influenzae [3]): 0.6 µg/mL (≈ 0.803 µM)
MIC (Staphylococcus aureus [4]): 40 µg/mL (≈ 53.6 µM)
MIC (Streptococcus pneumoniae [5]): 0.02 µg/mL (≈ 0.0268 µM)
MIC (Streptococcus pneumoniae [6]): 5 µg/mL (≈ 6.69 µM)
MIC (Staphylococcus aureus [7]): 0.08 µg/mL (≈ 0.107 µM)
MIC [8]: 0.15 µg/mL (≈ 0.201 µM)
MIC (Staphylococcus aureus [9]): 0.04 µg/mL (≈ 0.0536 µM)

CC[C@H]1OC(=O)[C@H](C)C(=O)[C@H](C)[C@@H](O[C@@H]2O[C@H](C)C[C@H](N(C)C)[C@H]2O)[C@](C)(OC)C[C@@H](C)C2=NCCN3C(=O)O[C@@]1(C)[C@H]3[C@H]2C
MIC (Escherichia coli): 40 µg/mL (≈ 62.7 µM)
MIC (Streptococcus pyogenes): 0.08 µg/mL (≈ 0.125 µM)
MIC (Streptococcus pneumoniae [1]): 40 µg/mL (≈ 62.7 µM)
MIC (Haemophilus influenzae [2]): 5 µg/mL (≈ 7.84 µM)
MIC (Haemophilus influenzae [3]): 5 µg/mL (≈ 7.84 µM)
MIC (Staphylococcus aureus [4]): 40 µg/mL (≈ 62.7 µM)
MIC (Streptococcus pneumoniae [5]): 0.02 µg/mL (≈ 0.0314 µM)
MIC (Streptococcus pneumoniae [6]): 40 µg/mL (≈ 62.7 µM)
MIC (Staphylococcus aureus [7]): 0.6 µg/mL (≈ 0.941 µM)
MIC [8]: 0.3 µg/mL (≈ 0.47 µM)
MIC (Staphylococcus aureus [9]): 0.3 µg/mL (≈ 0.47 µM)

CC[C@H]1OC(=O)[C@H](C)C(=O)[C@H](C)[C@@H](O[C@@H]2O[C@H](C)C[C@H](N(C)C)[C@H]2O)[C@](C)(OC)C[C@@H](C)C(=O)[C@@H](C)[C@H]2N(N)C(=O)O[C@]12C
MIC (Escherichia coli): 40 µg/mL (≈ 63.7 µM)
MIC (Streptococcus pyogenes): 2.5 µg/mL (≈ 3.98 µM)
MIC (Streptococcus pneumoniae [1]): 40 µg/mL (≈ 63.7 µM)
MIC (Haemophilus influenzae [2]): 40 µg/mL (≈ 63.7 µM)
MIC (Haemophilus influenzae [3]): 40 µg/mL (≈ 63.7 µM)
MIC (Staphylococcus aureus [4]): 40 µg/mL (≈ 63.7 µM)
MIC (Streptococcus pneumoniae [5]): 5 µg/mL (≈ 7.96 µM)
MIC (Streptococcus pneumoniae [6]): 40 µg/mL (≈ 63.7 µM)
MIC (Staphylococcus aureus [7]): 40 µg/mL (≈ 63.7 µM)
MIC [8]: 40 µg/mL (≈ 63.7 µM)
MIC (Staphylococcus aureus [9]): 40 µg/mL (≈ 63.7 µM)

CC[C@H]1OC(=O)[C@H](C)C(=O)[C@H](C)[C@@H](O[C@@H]2O[C@H](C)C[C@H](N(C)C)[C@H]2O)[C@](C)(OC)C[C@@H](C)/C(=N\O[C@@H]2CCCN(Cc3ccc(-c4ccccc4)cc3)C2)[C@H](C)[C@@H](O)[C@]1(C)O
MIC (Escherichia coli): 40 µg/mL (≈ 46.9 µM)
MIC (Streptococcus pyogenes): 0.04 µg/mL (≈ 0.0469 µM)
MIC (Streptococcus pneumoniae [1]): 0.3 µg/mL (≈ 0.352 µM)
MIC (Haemophilus influenzae [2]): 40 µg/mL (≈ 46.9 µM)
MIC (Haemophilus influenzae [3]): 10 µg/mL (≈ 11.7 µM)
MIC (Staphylococcus aureus [4]): 20 µg/mL (≈ 23.5 µM)
MIC (Streptococcus pneumoniae [5]): 0.3 µg/mL (≈ 0.352 µM)
MIC (Streptococcus pneumoniae [6]): 5 µg/mL (≈ 5.87 µM)
MIC (Staphylococcus aureus [7]): 0.3 µg/mL (≈ 0.352 µM)
MIC [8]: 0.6 µg/mL (≈ 0.704 µM)
MIC (Staphylococcus aureus [9]): 0.6 µg/mL (≈ 0.704 µM)

C#CCNCCO/N=C1\[C@H](C)C[C@@](C)(OC)[C@H](O[C@@H]2O[C@H](C)C[C@H](N(C)C)[C@H]2O)[C@@H](C)C(=O)[C@@H](C)C(=O)O[C@H](CC)[C@@](C)(O)[C@H](O)[C@H]1C
MIC (Escherichia coli): 40 µg/mL (≈ 58.5 µM)
MIC (Streptococcus pyogenes): 0.08 µg/mL (≈ 0.117 µM)
MIC (Streptococcus pneumoniae [1]): 40 µg/mL (≈ 58.5 µM)
MIC (Haemophilus influenzae [2]): 20 µg/mL (≈ 29.2 µM)
MIC (Haemophilus influenzae [3]): 10 µg/mL (≈ 14.6 µM)
MIC (Staphylococcus aureus [4]): 40 µg/mL (≈ 58.5 µM)
MIC (Streptococcus pneumoniae [5]): 2.5 µg/mL (≈ 3.66 µM)
MIC (Streptococcus pneumoniae [6]): 5 µg/mL (≈ 7.31 µM)
MIC (Staphylococcus aureus [7]): 5 µg/mL (≈ 7.31 µM)
MIC [8]: 0.3 µg/mL (≈ 0.439 µM)
MIC (Staphylococcus aureus [9]): 0.3 µg/mL (≈ 0.439 µM)

CC[C@H]1OC(=O)[C@H](C)C(=O)[C@H](C)[C@@H](O[C@@H]2O[C@H](C)C[C@H](N(C)C)[C@H]2O)[C@](C)(OC)C[C@@H](C)C(=O)[C@H](C)[C@H]2N(CCCc3ccccc3)C(=O)O[C@]12C
MIC (Escherichia coli): 40 µg/mL (≈ 54.7 µM)
MIC (Streptococcus pyogenes): 0.15 µg/mL (≈ 0.205 µM)
MIC (Streptococcus pneumoniae [1]): 20 µg/mL (≈ 27.4 µM)
MIC (Haemophilus influenzae [2]): 40 µg/mL (≈ 54.7 µM)
MIC (Haemophilus influenzae [3]): 10 µg/mL (≈ 13.7 µM)
MIC (Staphylococcus aureus [4]): 40 µg/mL (≈ 54.7 µM)
MIC (Streptococcus pneumoniae [5]): 0.3 µg/mL (≈ 0.41 µM)
MIC (Streptococcus pneumoniae [6]): 40 µg/mL (≈ 54.7 µM)
MIC (Staphylococcus aureus [7]): 2.5 µg/mL (≈ 3.42 µM)
MIC [8]: 1.2 µg/mL (≈ 1.64 µM)
MIC (Staphylococcus aureus [9]): 1.2 µg/mL (≈ 1.64 µM)
